Screening results as filed in PubChem.
A selection: hits, their analogues and other compounds. The true share with any hit is near 1.8%.
CHRM5 antagonist – blocks acetylcholine activation of human M5 receptor; hit rate 0.59% among 360,000; inhibition, % at 3 µM; P08912; CHO-hM5 cells, Fluo-8 calcium fluorescence, ACh EC80;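 active = inhibition above a per-plate cutoff, the mean of that plate's test compounds plus 3 SD, cut at about 27% in these data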
Target sequence (P08912 whole entry, looked up): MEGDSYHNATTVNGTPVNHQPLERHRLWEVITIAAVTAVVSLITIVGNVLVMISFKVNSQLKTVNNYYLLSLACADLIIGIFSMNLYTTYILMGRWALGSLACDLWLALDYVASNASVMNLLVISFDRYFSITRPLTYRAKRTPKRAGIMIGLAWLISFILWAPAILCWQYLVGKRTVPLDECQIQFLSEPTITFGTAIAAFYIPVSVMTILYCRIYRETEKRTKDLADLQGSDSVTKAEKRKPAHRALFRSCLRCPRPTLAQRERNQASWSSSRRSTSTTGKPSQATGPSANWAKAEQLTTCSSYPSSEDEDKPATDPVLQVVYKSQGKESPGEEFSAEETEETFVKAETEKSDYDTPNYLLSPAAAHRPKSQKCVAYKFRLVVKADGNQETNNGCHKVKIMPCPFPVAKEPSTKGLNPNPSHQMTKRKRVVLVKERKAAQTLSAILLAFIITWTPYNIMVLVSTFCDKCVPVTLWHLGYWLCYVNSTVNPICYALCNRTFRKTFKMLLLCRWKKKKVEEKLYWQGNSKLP
M5 ag – CHRM5 agonism in calcium assay; P08912; hit rate 0.19% among 360,000; AID 624037; CHO-K1 hM5 cells, Fluo-8 calcium fluorescence; 0% DMSO wells, 100% maximal acetylcholine response; activation, % at 3 µM;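 active = activation above the run's mean over test compounds plus 3 SD, cut at about 23% in these data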;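 also: signal is peak over basal fluorescence ratio across the kinetic read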
CHRM4 PAM – potentiates acetylcholine response at human M4 receptor | P08173 | CHO-K1 hM4/Gqi5, Fluo-8 calcium fluorescence, ACh EC20; 0% = ACh EC20, 100% = maximal ACh | activation, % at 3 µM | hit rate 0.4% among 360,000 | AID 624126;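 active = activation above its plate's cutoff, the mean activation of sample wells plus 3 SD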
CHRM5 PAM – potentiates acetylcholine response at human M5 receptor | P08912 | CHO-K1 hM5, Fluo-8 calcium, ACh EC20 PAM; 0% = ACh EC20, 100% = ACh EC100 | activation, % at 3 µM | hit rate 0.3% among 360,000 | AID 624038;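 active = activation above the run cutoff, the mean activation of all test compounds plus 3 SD, cut at about 18% in these data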
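Measured by: Fluo-8 calcium fluorescence; material: human M5 receptor in CHO-K1 cells; schedule: Post-acetylcholine fluorescence recording 140 s; benchmarks: low control EC20 acetylcholine (0%), high control EC100 acetylcholine (100%); read-out: Max/basal fluorescence ratio as % of EC20–EC100 ACh window; compound: single dose, 3 µM nominal final test concentration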
CHRM4 antagonist – blocks acetylcholine activation of human M4 receptor; P08173; CHO-hM4 cells, ACh EC80, Fluo-8 calcium fluorescence; inhibition, % at 3 µM; hit rate 0.73% among 360,000;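 active = inhibition above its plate's cutoff, the mean inhibition of sample wells plus 3 SD, cut at about 27% in these data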
CHRM4 agonist – CHRM4 agonism in calcium assay; P08173; CHO-K1 hM4/Gqi5, Fluo-8 calcium fluorescence; vehicle 0%, full acetylcholine response 100%; activation, % at 3 µM; hit rate 0.14% among 360,000; AID 624127;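 active = activation above the run mean over all test wells plus 3 SD, cut at about 32% in these data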;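 also: peak over basal fluorescence ratio per well then scaled between controls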
Hits are given with their value; – = inactive; ! = repeats disagree.

SMILES | CHRM5 antagonist | M5 ag | CHRM4 PAM | CHRM5 PAM | CHRM4 antagonist | CHRM4 agonist
Cc1ccc(-n2nnnc2-c2ccco2)cc1 | – | – | – | – | – | –
Cc1cccc(C(=O)NCC(=O)OCC(=O)c2ccc(Cl)s2)c1 | – | – | – | – | – | –
NS(=O)(=O)c1ccc(CCNC(=O)c2ccc3c(c2)OCCO3)cc1 | – | – | – | – | – | –
COC(=O)c1ccc2nc(-c3ccc(OC)c(OC)c3)c(CC3CCCCC3)n2c1 | – | – | – | – | – | –
COc1ccccc1N1CCNC(C)C1=O (stereo unspecified) | – | – | 14.4 | – | – | –
CC(=O)c1ccc(N2CCN(C(=S)Nc3ccc(Oc4ccccc4)cc3)CC2)cc1 | 35 | – | – | – | – | –
Cc1ccc2nc3c(c(Nc4cccc(O)c4)c2c1)CCC3 | – | – | – | – | – | –
O=C1C(c2c(O)[nH]c3ccccc23)=Nc2ccccc21 | – | – | – | – | – | –
Nc1c(C(=O)O)sc2nc(-c3ccccc3)cc(-c3ccc(Cl)cc3)c12 | – | – | – | – | – | –
CC(C)(C)OC(=O)N/N=C\C=C\c1ccc2c(c1)OCO2 | – | – | – | – | – | –
S=C1Cc2ccccc2N1 | – | – | 39 | – | – | –
Cn1c(N)c(N2CCCCC2)c(=O)n(CC(=O)Nc2ccc(Cl)c(Cl)c2)c1=O | – | – | – | 19 | – | –
COc1ccc(CCN2C(=O)CSC2=Nc2ccc(C(C)C)cc2)cc1OC | 35.3 | – | – | – | 37.0 | –
COc1ccccc1OCC(=O)NCCS(=O)(=O)N1CCN(c2ccc(F)cc2)CC1 | – | – | – | – | – | –
CCCn1c(C(=O)OC)cc2c1ccn2-c1ccc(F)cc1 | – | – | – | 19 | – | –
CN(C)CC1CC/C(=C\c2ccc(O)cc2)C1=O (stereo unspecified) | – | – | – | – | 39 | –
COC(=O)c1ccc2nc(-c3ccc(F)cc3)c(Cc3cccc(Cl)c3)n2c1 | 77 | – | – | – | 35 | –
COc1cc(C2C(c3ccccc3)C(c3cc(OC)cc(=O)o3)C2c2ccccc2)oc(=O)c1 (stereo unspecified) | – | – | – | – | – | –
O=C(/C=C/c1ccc(F)cc1)NC(=S)Nc1ccccc1C(=O)NC1CCCCC1 | – | – | – | 21 | – | –
O=C(Nc1csc([N+](=O)[O-])c1)Nc1ccccc1Cl | 45 | – | – | – | 29 | –
CCCc1nnc(SCc2ccc(C(=O)OC)o2)n1N | – | – | – | – | – | –
COC(=O)c1cc(NC(=O)Nc2cccc(Cl)c2)ccc1Cl | 32 | – | – | – | – | –
CN(C(=O)c1ccccn1)C1(C(=O)NC2CCCCC2)CCCCC1 | – | – | – | – | – | –
COc1ccc(S(=O)(=O)n2nc(OC(=O)c3ccco3)cc2N)cc1 | – | – | 18 | – | – | –
CC(C)c1ccc(-c2nnc(SCC(=O)NC3CC3)n2C)cc1 | – | – | – | 30 | – | –
SMILES | CHRM5 antagonist | M5 ag | CHRM4 PAM | CHRM5 PAM | CHRM4 antagonist | CHRM4 agonist
CC1CC(C)CN(C(=O)c2cc(-c3ccncc3)nc3ccccc23)C1 (stereo unspecified) | – | – | – | – | – | –
CCSC1=C(C#N)C(c2ccccc2Cl)C(C(=O)c2cccs2)C(O)(C(F)(F)F)N1 (stereo unspecified) | – | – | – | – | – | –
COC(=O)c1ccc(CN2CCC(Oc3cccc(C(=O)N4CCCC4)c3)CC2)cc1 | 80 | – | – | – | 95 | –
CC(Sc1ccc(S(=O)(=O)N2CCOCC2)cc1[N+](=O)[O-])C(=O)O (stereo unspecified) | – | – | 23 | – | – | –
Clc1ccc(-c2nnc(CSc3nnc(-c4cccs4)n3Cc3ccccc3)o2)cc1 | 28.6 | – | – | – | 30.0 | –
CCCC(=O)Nc1ccc(C(=O)NNC(=S)NC(=O)c2ccc(Br)o2)cc1 | – | – | – | – | 34 | –
CCN(CC)CCCCCOc1ccccc1OC | – | – | – | – | – | –
CNC(=O)c1cc(Oc2ccc(NC(=O)Nc3ccc(Cl)c(C(F)(F)F)c3)cc2)ccn1 | 30 | – | – | – | 32 | –
COc1ccc(OC)c(-c2nnc3n2N=C(c2ccc(OC(F)F)c(OCC4CC4)c2)CS3)c1 | – | – | – | – | 28 | –
CC(C)Oc1ccc(F)cc1-c1cc(C(=O)NCc2ccc(F)cc2)[nH]n1 | – | – | – | – | – | –
OC1(CC#CCN2CCCCC2)c2ccccc2-c2ccccc21 | – | – | – | – | – | –
CN(C)C(=O)CSc1nc2ccccc2n1Cc1ccccc1 | – | – | – | – | – | –
CC(C)(C)c1ccc(C(O)CCCN2CCC(C(O)(c3ccccc3)c3ccccc3)CC2)cc1 (stereo unspecified) | – | – | – | – | – | –
CC1CCCN(CCOc2ccc(Br)cc2)C1 (stereo unspecified) | – | – | – | – | – | –
Cc1cc(C(=O)NCc2cccnc2)n(-c2ccccc2)n1 | – | – | – | – | 35 | –
Cc1cc(C)cc(-c2nnc(SCC(=O)NCC3CCCO3)o2)c1 (stereo unspecified) | – | – | 23 | – | – | –
CCCn1nc(C(=O)OCC(=O)c2ccccc2)c2ccccc2c1=O | – | – | – | – | – | –
Cc1nc2ccc(S(=O)(=O)N(C)CC(=O)Nc3ccccc3F)cc2s1 | – | – | – | – | – | –
CNC(=S)NCc1ccc2[nH]c(C)cc2c1 | – | – | – | 18 | – | –
COc1ccc(C2CC(c3ccc(Cl)cc3)=NN2C(C)=O)cc1 (stereo unspecified) | 31 | – | – | 43 | – | –
O=C(CN1CCOCC1)NNC(=S)Nc1ccccc1 | – | – | – | 29 | – | –
COc1cc(OC)cc(C(=O)Nc2ccc3c(c2)n(C)c(=O)n3C)c1 | – | – | – | – | – | –
O=C(Nc1cccnc1)Nc1ccccc1Cl | – | – | – | – | – | –
Cc1ccc(NC(=O)C2CCN(S(=O)(=O)c3ccc4c(c3)NC(=O)C(C)S4)CC2)cc1Cl (stereo unspecified) | 28 | – | – | – | 29 | –
O=[N+]([O-])c1c(Nc2ccccc2O)cc(Cl)c2nonc12 | – | – | – | – | 33 | –
N#Cc1ccc(N2CCN(C(=O)c3cccc(F)c3)CC2)c(F)c1 | – | – | 16 | – | – | –
O=C(Nc1cnn(Cc2ccc(Cl)cc2Cl)c1)c1cc(-c2cccs2)on1 | – | – | 30.7 | – | – | –
